Laboratory results as given in ChEMBL document CHEMBL1123129, “Hypolipidemic activity of indan-1,3-dione derivatives in rodents” (J Med Chem, 1985).

Key:
[1] = biological target: T1, ATP-citrate synthase (Mus musculus) (UniProt Q91V92); test: In Vitro evaluation for the CF1 liver enzyme activity on ATP-Citrate Lyase exchange at concentration 200 uM
T1 sequence (whole entry): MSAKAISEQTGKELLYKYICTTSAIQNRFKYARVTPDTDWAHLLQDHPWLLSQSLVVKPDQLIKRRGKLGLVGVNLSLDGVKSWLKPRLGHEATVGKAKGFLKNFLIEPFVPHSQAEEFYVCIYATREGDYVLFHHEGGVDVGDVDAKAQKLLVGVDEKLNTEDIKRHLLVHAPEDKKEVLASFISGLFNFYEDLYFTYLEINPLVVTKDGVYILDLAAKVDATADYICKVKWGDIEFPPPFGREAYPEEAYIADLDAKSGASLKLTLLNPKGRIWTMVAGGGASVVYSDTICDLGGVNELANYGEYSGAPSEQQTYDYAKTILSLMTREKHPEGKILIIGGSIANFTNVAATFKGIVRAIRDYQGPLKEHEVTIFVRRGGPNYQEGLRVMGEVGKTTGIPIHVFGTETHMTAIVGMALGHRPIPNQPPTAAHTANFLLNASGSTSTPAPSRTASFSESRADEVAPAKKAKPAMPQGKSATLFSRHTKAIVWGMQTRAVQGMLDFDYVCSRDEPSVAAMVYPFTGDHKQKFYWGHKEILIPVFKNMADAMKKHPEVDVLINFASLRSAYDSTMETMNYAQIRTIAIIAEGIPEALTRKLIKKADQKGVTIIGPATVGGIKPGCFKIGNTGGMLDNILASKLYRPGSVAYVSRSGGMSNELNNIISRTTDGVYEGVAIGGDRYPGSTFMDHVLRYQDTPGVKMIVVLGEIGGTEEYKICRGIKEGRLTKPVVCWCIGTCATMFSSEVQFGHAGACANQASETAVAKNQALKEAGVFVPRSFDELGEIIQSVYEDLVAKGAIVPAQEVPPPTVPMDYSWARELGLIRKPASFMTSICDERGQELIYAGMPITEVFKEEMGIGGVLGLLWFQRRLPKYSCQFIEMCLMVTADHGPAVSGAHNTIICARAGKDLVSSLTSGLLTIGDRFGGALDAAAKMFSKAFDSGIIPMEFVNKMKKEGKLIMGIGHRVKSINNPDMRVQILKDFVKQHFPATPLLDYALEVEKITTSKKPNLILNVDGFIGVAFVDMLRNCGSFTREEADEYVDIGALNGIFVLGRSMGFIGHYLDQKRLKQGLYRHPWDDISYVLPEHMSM
How it was run: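 Liver was taken from CF1 male mice and made into 10% homogenates, which were incubated with test compound at 50, 100 or 200 µM. Each enzyme was assayed by its literature method, and protein was measured by Lowry. N = 6. Activity is expressed as % of untreated control ± SD.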

[2] = biological target: T2, 3-hydroxy-3-methylglutaryl-coenzyme A reductase (Mus musculus) (UniProt Q01237); test: In Vivo effect for the hypolipidemic activity on HMG-CoA reductase in CF1 mice after 16 days of oral administration at a dose of 10 mg/kg; format: organism-based; design: dose 10 mg/kg
T2 sequence (whole entry): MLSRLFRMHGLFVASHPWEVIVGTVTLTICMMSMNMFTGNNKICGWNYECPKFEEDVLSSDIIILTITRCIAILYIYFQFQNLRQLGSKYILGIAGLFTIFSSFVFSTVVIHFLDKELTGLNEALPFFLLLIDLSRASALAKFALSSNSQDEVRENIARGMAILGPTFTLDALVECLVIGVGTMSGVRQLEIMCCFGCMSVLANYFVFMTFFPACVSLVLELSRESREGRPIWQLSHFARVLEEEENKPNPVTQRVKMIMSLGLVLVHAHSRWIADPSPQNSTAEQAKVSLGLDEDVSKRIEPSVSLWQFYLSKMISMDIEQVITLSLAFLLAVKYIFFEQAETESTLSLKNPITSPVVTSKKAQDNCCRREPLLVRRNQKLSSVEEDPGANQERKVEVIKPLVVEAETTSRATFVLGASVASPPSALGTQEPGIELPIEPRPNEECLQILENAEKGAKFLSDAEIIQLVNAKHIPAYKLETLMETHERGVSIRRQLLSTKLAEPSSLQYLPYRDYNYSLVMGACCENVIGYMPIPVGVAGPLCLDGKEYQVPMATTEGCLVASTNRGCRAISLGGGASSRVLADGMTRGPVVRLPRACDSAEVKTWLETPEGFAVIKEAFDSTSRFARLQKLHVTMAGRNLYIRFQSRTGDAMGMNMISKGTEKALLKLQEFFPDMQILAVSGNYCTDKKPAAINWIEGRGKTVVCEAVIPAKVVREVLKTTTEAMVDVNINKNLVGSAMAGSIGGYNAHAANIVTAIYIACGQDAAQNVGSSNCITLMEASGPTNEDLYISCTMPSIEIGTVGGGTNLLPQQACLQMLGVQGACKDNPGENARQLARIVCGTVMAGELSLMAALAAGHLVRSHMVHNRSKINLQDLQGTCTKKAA
How it was run: (§1)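 CF1 male mice are dosed orally at 10–60 mg/kg per day for 16 days, with 1% CMC as the control vehicle. Liver is homogenized at 10% in 0.25 M sucrose + 0.001 M EDTA, pH 7.2. Enzymes are assayed by literature methods, with Lowry protein. Activity is given as % of control (X ± SD, N = 6), with p from Student's t test.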

[3] = biological target: T2, 3-hydroxy-3-methylglutaryl-coenzyme A reductase (Mus musculus); test: In Vivo effect for the hypolipidemic activity on HMG-CoA reductase in CF1 mice after 16 days of oral administration at a dose of 60 mg/kg; format: organism-based; design: dose 60 mg/kg; how it was run: as §1
[4] = system: Mus musculus; test: Compound was evaluated for the hypolipidemic activity in CF1 male mice at a dose of 20 mg/kg orally for Serum triglyceride at 16th day; format: functional; conditions: route oral
How it was run: (§2)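 CF1 male mice received the agent orally in 1% CMC at 10–60 mg/kg per day. Tail-vein blood was taken on days 9 and 16. Serum cholesterol was measured by modified Liebermann–Burchard on duplicate 25-µL samples, and serum triglyceride on day 16 in duplicate 50-µL samples. Values are % of vehicle control, mean ± SD, N = 6; Student's t test.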

[5] = system: Mus musculus; test: Compound was evaluated for the hypolipidemic activity in CF1 male mice at a dose of 40 mg/kg orally for Serum cholesterol at 16th day; format: functional; conditions: route oral; how it was run: as §2
[6] = system: Rattus norvegicus; test: Compound was evaluated for the hypolipidemic activity at 20 mg/kg per day orally for 14 days on cholesterol content in rat HDL; format: functional; conditions: route oral
How it was run: (§3)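 Male Sprague–Dawley rats (~300 g) were dosed orally each day. Blood was drawn from the abdominal vein. Lipoprotein fractions (chylomicron, VLDL, LDL, HDL) were separated by the Hatch–Lees and Havel methods. Each fraction was assayed for cholesterol, triglyceride (enzymatic kit), neutral lipids, phospholipids and Lowry protein. Values are % of 1% CMC vehicle control, N = 6.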

[7] = system: Rattus norvegicus; test: Compound was evaluated for the hypolipidemic activity at 20 mg/kg per day orally for 14 days on cholesterol content in rat LDL; format: functional; conditions: route oral; how it was run: as §3
[8] = species: Mus musculus; test: In Vitro evaluation for the CF1 liver enzyme activity on Hepatic lipoprotein lipase at concentration 50 uM; format: functional
How it was run: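 Mouse liver enzymes assayed in vitro on 10% homogenates of CF1 male mouse liver, with test drug added at 50–200 μM. Each enzyme follows a published procedure. Protein is measured by Lowry. Activity is given as % of untreated control (X ± SD, N = 6).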

Control [1]: 52%
Control [2]: 116%
Control [3]: 126%
SMILES: COc1ccc(C2C(=O)c3ccccc3C2=O)cc1 [ANISINDIONE]
Control [4]: 48%
Control [5]: 48%
Control [6]: 216%
Control [7]: 18%
Control [8]: 86%
